pIC50: −log10 of the molar value.
Assays:
[1] = target: T1, Proteasome subunit beta type-9 (Homo sapiens, UniProt P28065); experiment: Inhibition of human 20S proteasome LMP2 using Ac-PAL-AMC as fluorogenic substrate measured every minute for 1 hr by fluorescence assay
T1 sequence (P28065 whole entry): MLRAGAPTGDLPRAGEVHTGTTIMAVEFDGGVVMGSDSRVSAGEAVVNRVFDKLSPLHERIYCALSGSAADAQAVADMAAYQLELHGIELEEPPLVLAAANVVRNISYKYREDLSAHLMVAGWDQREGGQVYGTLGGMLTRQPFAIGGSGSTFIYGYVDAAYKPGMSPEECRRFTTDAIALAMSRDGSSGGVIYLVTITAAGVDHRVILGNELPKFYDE
Summary of the method: (§1)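 Preincubated 1 h with inhibitor at 3-10,000 nM (8 concentrations). Substrates at 100 μM: Ac-PAL-AMC (LMP2), Ac-nLPnLD-AMC (Y), Ac-ANW-AMC (LMP7). Ac-WLA-AMC (X) at 20 μM. AMC fluorescence (360/460 nm) read each minute for 1 h; 3 replicates.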

[2] = target: T2, Proteasome subunit beta type-8 (Homo sapiens, UniProt P28062); experiment: Inhibition of human 20S proteasome LMP7 using Ac-ANW-AMC as fluorogenic substrate measured every minute for 1 hr by fluorescence assay
T2 sequence (P28062 whole entry): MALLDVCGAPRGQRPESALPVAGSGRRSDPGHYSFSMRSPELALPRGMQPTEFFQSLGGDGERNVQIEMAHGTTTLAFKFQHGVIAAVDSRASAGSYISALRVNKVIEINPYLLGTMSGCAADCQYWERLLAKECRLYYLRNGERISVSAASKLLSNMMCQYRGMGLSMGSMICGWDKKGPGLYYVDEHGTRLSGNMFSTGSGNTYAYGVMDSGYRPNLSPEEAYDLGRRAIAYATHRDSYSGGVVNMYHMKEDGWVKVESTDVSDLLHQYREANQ
Summary of the method: as §1, with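 “Purified human 20S constitutive or immunoproteasome, 50 ng in 20 mM Tris-HCl, 0.5 mM EDTA, 0.035% SDS, pH 8.0. Preincubated” for “Preincubated”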

[3] = Inhibition of human 20S proteasome X using Ac-WLA-AMC as fluorogenic substrate measured every minute for 1 hr by fluorescence assay
Summary of the method: as §1, with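 “Purified human 20S constitutive or immunoproteasome, 50 ng in 20 mM Tris-HCl, 0.5 mM EDTA, 0.035% SDS, pH 8.0. Preincubated” for “Preincubated”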

[4] = Inhibition of human 20S proteasome Y using Ac-nLPnLD-AMC as fluorogenic substrate measured every minute for 1 hr by fluorescence assay; summary of the method: as §1
[5] = target: T1, Proteasome subunit beta type-9; experiment: Inhibition of human 20S proteasome LMP2 activity in human RPMI-8226 cells using Ac-PAL-AMC as fluorogenic substrate incubated for 72 hrs by fluorescence assay; format: cell-based
[6] = target: T1, Proteasome subunit beta type-9; experiment: Inhibition of human 20S proteasome LMP2 activity in human RPMI-8226 cells overexpressing ABCB1 using Ac-PAL-AMC as fluorogenic substrate incubated for 72 hrs by fluorescence assay; format: cell-based
[7] = species: Homo sapiens; experiment: Selectivity index, ratio of IC50 for inhibition of human 20S proteasome LMP2 activity in human RPMI-8226 cells overexpressing ABCB1 to IC50 for inhibition of human 20S proteasome LMP2 activity in human RPMI-8226 cells; format: cell-based
Summary of the method: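 Carfilzomib-resistant RPMI 8226/ABCB1 line, kept drug-free for two weeks, alongside parental RPMI 8226. Cells exposed to varying inhibitor concentrations for 72 h, n=3 per concentration. Lysates (5 μg protein, pH 8.0 Tris/EDTA/0.035% SDS buffer) read with 100 μM Ac-PAL-AMC at ex 360/em 460 nm every minute for 1 h. IC50 from curve fitting, mean ± SD.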

pIC50 [1] | pIC50 [2] | pIC50 [3] | pIC50 [4] | pIC50 [5] | pIC50 [6] | Structure (SMILES) | Ratio IC50 [7]
6.62 | < 5.00 | < 5.00 | – | – | – | CC(C)C[C@H](NC(=O)[C@@H]1COCCCCCC(=O)N2CC(F)(F)C[C@H]2C(=O)N1)C(=O)[C@@]1(C)CO1 | –
6.58 | < 5.00 | < 5.00 | – | – | – | CC(C)C[C@H](NC(=O)[C@@H]1COCCCCCC(=O)N2CC[C@H]2C(=O)N1)C(=O)[C@@]1(C)CO1 | –
6.60 | < 5.00 | < 5.00 | – | – | – | C[C@]1(C(=O)[C@H](Cc2ccccc2)NC(=O)[C@@H]2COCCCCCC(=O)N3CCC[C@H]3C(=O)N2)CO1 | –
6.28 | 5.24 | < 5.00 | – | – | – | C[C@]1(C(=O)[C@H](CC2CCCCC2)NC(=O)[C@@H]2COCCCCCC(=O)N3CCC[C@H]3C(=O)N2)CO1 | –
– | – | < 5.00 | – | – | – | CC(=O)NCC(=O)N1CCC[C@H]1C(=O)N[C@@H](Cc1ccccc1)C(=O)N[C@@H](CC(C)C)C(=O)[C@@]1(C)CO1 | –
6.80 | < 5.00 | < 5.00 | – | – | – | CC(C)C[C@H](NC(=O)[C@@H]1COCCCCCCCC(=O)N2CCC[C@H]2C(=O)N1)C(=O)[C@@]1(C)CO1 | –
6.78 | 5.57 | 5.30 | – | – | – | C[C@]1(C(=O)[C@H](CC2CCCCC2)NC(=O)[C@@H]2Cc3ccc(cc3)OCCCCCCCC(=O)N3CCC[C@H]3C(=O)N2)CO1 | –
6.38 | 6.47 | 5.30 | 6.38 | – | – | CC(C)C[C@H](NC(=O)[C@@H]1Cc2ccc(cc2)OCCCCCCCCC(=O)N2CCC[C@H]2C(=O)N1)C(=O)[C@@]1(C)CO1 | –
6.89 | 5.82 | 5.32 | 6.15 | 7.47 | 6.79 | CC(C)C[C@H](NC(=O)[C@@H]1Cc2ccc(cc2)OCCCCCCCC(=O)N2CCC[C@H]2C(=O)N1)C(=O)[C@@]1(C)CO1 | 4.7
6.37 | < 5.00 | < 5.00 | – | – | – | CC(C)C[C@H](NC(=O)[C@@H]1Cc2ccc(cc2)OCCCCCCC(=O)N2CCC[C@H]2C(=O)N1)C(=O)[C@@]1(C)CO1 | –
5.34 | < 5.00 | < 5.00 | – | – | – | CC(C)C[C@H](NC(=O)[C@@H]1COCCCCCC(=O)N2CCC[C@@]2(C)C(=O)N1)C(=O)[C@@]1(C)CO1 | –
6.38 | < 5.00 | 5.97 | 5.82 | 7.45 | 6.83 | CC(C)C[C@H](NC(=O)[C@@H]1COCCCCCC(=O)N2CCC[C@H]2C(=O)N1)C(=O)[C@@]1(C)CO1 | 4.1
6.25 | < 5.00 | 5.33 | – | – | – | CC(C)C[C@H](NC(=O)[C@@H]1COCCCCCCC(=O)N2CCC[C@H]2C(=O)N1)C(=O)[C@@]1(C)CO1 | –
7.16 | < 5.00 | < 5.00 | – | < 5.00 | < 5.00 | CC(C)C[C@H](NC(=O)[C@@H]1COCCCCCC(=O)NCC(=O)N2CCC[C@H]2C(=O)N1)C(=O)[C@@]1(C)CO1 | –
– | – | < 5.00 | – | – | – | CC(C)C[C@H](NC(=O)[C@H](Cc1ccccc1)NC(=O)[C@@H]1CCCN1C(=O)CNC(=O)c1cnccn1)C(=O)[C@@]1(C)CO1 | –
5.67 | < 5.00 | < 5.00 | < 5.00 | – | – | CC(C)C[C@H](NC(=O)[C@@H]1COCCCCCC(=O)N2C[C@H](F)C[C@H]2C(=O)N1)C(=O)[C@@]1(C)CO1 | –
5.90 | < 5.00 | < 5.00 | – | – | – | CC(C)C[C@H](NC(=O)[C@@H]1COCCCCCC(=O)N2CCCC[C@H]2C(=O)N1)C(=O)[C@@]1(C)CO1 | –

Structure (SMILES) | pIC50 [1] | pIC50 [2] | pIC50 [3] | pIC50 [4] | pIC50 [5] | pIC50 [6] | Ratio IC50 [7]
CC(C)C[C@H](NC(=O)[C@@H]1COCCCCCCC(=O)NCC(=O)N2CCC[C@H]2C(=O)N1)C(=O)[C@@]1(C)CO1 | 7.18 | < 5.00 | < 5.00 | – | < 5.00 | < 5.00 | –

Source: ChEMBL document CHEMBL4828720, “Macrocyclic Immunoproteasome Inhibitors as a Potential Therapy for Alzheimer's Disease” (J Med Chem, 2021)
